Measurements gathered from unrelated publications.
Lines come from different studies, so protocols differ.
Target: Glucocorticoid receptor (NR3C1, Homo sapiens, UniProt P04150)
Residues used in one study (P04150 1-777): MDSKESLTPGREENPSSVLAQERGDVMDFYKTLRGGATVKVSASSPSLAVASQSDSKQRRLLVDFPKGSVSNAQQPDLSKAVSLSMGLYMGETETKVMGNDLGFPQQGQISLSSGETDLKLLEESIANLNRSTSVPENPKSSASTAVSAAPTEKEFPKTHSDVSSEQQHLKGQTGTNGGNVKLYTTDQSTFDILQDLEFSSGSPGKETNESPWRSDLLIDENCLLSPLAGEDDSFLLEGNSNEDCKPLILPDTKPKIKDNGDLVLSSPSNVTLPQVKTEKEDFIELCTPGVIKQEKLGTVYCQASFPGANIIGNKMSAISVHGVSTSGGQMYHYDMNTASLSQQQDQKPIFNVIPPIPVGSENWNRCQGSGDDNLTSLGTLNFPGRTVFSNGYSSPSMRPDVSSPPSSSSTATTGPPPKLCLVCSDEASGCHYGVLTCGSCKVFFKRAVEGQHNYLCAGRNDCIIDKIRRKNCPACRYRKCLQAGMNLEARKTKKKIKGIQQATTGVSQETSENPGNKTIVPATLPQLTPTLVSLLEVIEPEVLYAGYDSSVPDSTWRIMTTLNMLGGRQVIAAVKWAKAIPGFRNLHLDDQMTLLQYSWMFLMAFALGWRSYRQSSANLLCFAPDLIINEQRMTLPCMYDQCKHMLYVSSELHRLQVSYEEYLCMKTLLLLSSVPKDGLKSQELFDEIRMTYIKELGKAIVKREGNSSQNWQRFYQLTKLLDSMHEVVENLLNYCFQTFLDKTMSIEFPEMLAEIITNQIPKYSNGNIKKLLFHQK

SMILES | effect on | technique | concentration | quantity | result
CC(C)N1CCC[C@H]1CNC(=O)c1cn(C2CCCC2)c(=O)c2c1c1ccccc1n2C | ligand displacement | radioligand | 10 µM | inhibition | 1%
Nc1ncc(-c2nc(N3CCOCC3)nc(N3CCOCC3)n2)c(C(F)F)n1 | cell-free assay | radioligand | 10 µM | remaining signal | 105%
Clc1ccc2c(C3CCN(CCc4c[nH]c5ccccc45)CC3)c[nH]c2c1 | ligand displacement | radioligand | 10 µM | inhibition | 7%
O=C(Nc1cccnn1)N1CCN([C@@H]2CCOc3cc(C(F)(F)F)ccc32)CC1 | cell-free assay | – | 20 µM | inhibition | 4%
c1ccc(C(NCCNC(c2ccccc2)c2ccccc2)c2ccccc2)cc1 | cell-free assay | – | 10 µM | inhibition | 6%
COCc1c(-c2cc3cc(C)cc(OC)c3s2)c2c(N)ncnn2c1CN1CCNC(=O)C1 | ligand displacement | radioligand | 10 µM | inhibition | -1%
C[C@H](C(=O)N[C@H]1COc2ccccc2[C@@H]1S(C)(=O)=O)c1ccc(F)cc1 | cell-free assay | – | 10 µM | inhibition | 14%
CN(CCN1CCC(OC(=O)Nc2ccccc2-c2ccccc2)CC1)C(=O)c1ccc(CN2CCC(C(N)=O)CC2)cc1 | ligand displacement | radioligand | 1 µM | inhibition | -8%
